Results: ChEMBL document CHEMBL3352272, “Discovery of 2-[5-(4-Fluorophenylcarbamoyl)pyridin-2-ylsulfanylmethyl]phenylboronic Acid (SX-517): Noncompetitive Boronic Acid Antagonist of CXCR1 and CXCR2” (J Med Chem, 2014)
Calls of active or inactive are those of the source. The calls are words filed in the database; no cut-off is given here.

Tests used:
[1] = target: T1, C-X-C chemokine receptor type 2 (Homo sapiens, UniProt P25025); experiment: Antagonist activity at CXCR2 in human PMNs assessed as inhibition of CXCL1-induced intracellular Ca2+ release by fluorescence based calcium flux assay; type: functional, cell-based
T1 sequence (P25025 whole entry): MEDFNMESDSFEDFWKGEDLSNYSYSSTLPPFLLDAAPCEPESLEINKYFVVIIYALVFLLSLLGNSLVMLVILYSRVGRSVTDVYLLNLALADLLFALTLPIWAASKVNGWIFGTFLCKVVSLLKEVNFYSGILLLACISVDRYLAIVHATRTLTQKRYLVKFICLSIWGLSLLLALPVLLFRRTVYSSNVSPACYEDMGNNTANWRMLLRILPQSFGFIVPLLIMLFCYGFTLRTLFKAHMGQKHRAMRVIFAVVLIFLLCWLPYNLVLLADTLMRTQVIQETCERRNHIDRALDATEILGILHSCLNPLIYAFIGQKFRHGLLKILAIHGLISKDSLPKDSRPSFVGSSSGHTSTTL

[2] = target: T1, C-X-C chemokine receptor type 2; experiment: Antagonist activity at human CXCR2 expressed in HEK293 cells assessed as inhibition of […]-induced [35S]GTPgammaS binding after 60 mins; type: functional, cell-based
Summary of the method: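 HEK293 cells stably expressing human CXCR2 were pretreated with compound, then lysed (5 mM Tris-HCl pH 7.5, EDTA, EGTA) and membranes spun at 30000g. […] Nonspecific binding was taken with 10 μM GTPγS. IC50 came from nonlinear regression.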

[3] = target: T2, C-X-C chemokine receptor type 2 (Homo sapiens) (UniProt P25025); experiment: Displacement of [125I]CXCL8 from human CXCR2 expressed in HEK293 cell membranes up to 10 uM by liquid scintillation counting method
T2 sequence (whole entry): T1 sequence (P25025 whole entry)
Summary of the method: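 After 1 h at room temperature, membranes were filtered and counted by scintillation. Results were expressed as % of control specific binding.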

[4] = target: T2, C-X-C chemokine receptor type 2 (Homo sapiens); experiment: Effect on cell surface expression of human CXCR2 expressed in HEK293 cell […] at 10 uM incubated for 60 mins by FACS method; type: cell-based
Summary of the method: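 Stably CXCR2-expressing HEK293 cells were pretreated with 10 μM compound or 1% DMSO for 60 min. They were stained with PE-conjugated anti-human CXCR2 mAb (1:100) at 4 °C for 60 min, fixed in 2% formaldehyde and analysed by flow cytometry. Non-expressing HEK293 cells served as the negative control.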

[5] = target: T2, C-X-C chemokine receptor type 2 (Homo sapiens); experiment: Antagonist activity at human CXCR2 expressed in HEK293 cells assessed as reduction in CXCL8-induced ERK1/2 phosphorylation at 10 uM after 30 mins by Western blotting method; type: cell-based
Summary of the method: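 Cells were lysed at 0, 5, 15 and 30 min. About 50 μg of protein was run on 10% SDS-PAGE, blotted, and probed for phospho-ERK1/2 and total ERK1/2 with an HRP secondary.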

[6] = target: T3, Interleukin-8 receptors, CXCR1/CXCR2 (Homo sapiens, UniProt P25025+P25024); experiment: Antagonist activity at CXCR1/CXCR2 in human PMNs assessed as inhibition of CXCL8-induced intracellular Ca2+ release by fluorescence based calcium flux assay; type: functional, cell-based
T3 sequence (P25025 whole entry): T1 sequence (P25025 whole entry)
T3 sequence (P25024 whole entry): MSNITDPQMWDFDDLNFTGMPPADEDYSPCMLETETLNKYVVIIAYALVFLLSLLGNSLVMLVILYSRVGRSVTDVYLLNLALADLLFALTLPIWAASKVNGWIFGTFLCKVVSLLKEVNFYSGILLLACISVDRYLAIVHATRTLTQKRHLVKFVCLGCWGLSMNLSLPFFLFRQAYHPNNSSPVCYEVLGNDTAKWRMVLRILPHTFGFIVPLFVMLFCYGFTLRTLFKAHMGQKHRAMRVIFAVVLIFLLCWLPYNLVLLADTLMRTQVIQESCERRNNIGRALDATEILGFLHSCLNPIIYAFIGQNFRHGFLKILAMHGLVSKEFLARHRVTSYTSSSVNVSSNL

[7] = target: T4, C5a anaphylatoxin chemotactic receptor 1 (Homo sapiens, UniProt P21730); experiment: Antagonist activity at C5a receptor in human PMNs assessed as inhibition of C5a-induced intracellular Ca2+ release by fluorescence based calcium flux assay; type: functional, cell-based
T4 sequence (P21730 whole entry): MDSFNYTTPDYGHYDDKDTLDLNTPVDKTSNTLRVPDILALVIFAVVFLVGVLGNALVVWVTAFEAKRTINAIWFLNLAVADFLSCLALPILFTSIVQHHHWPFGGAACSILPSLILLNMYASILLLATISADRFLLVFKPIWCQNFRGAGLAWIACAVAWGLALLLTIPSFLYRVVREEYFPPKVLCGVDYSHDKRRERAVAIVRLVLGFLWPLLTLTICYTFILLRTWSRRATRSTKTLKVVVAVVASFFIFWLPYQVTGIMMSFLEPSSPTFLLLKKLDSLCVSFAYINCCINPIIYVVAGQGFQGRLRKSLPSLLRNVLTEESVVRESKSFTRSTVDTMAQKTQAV

[8] = target: Platelet-activating factor receptor (Homo sapiens, UniProt P25105); experiment: Antagonist activity at platelet-activating factor receptor in human PMNs assessed as inhibition of PAF-induced intracellular Ca2+ release by fluorescence based calcium flux assay; type: functional, cell-based
Sequence of Platelet-activating factor receptor (P25105 whole entry): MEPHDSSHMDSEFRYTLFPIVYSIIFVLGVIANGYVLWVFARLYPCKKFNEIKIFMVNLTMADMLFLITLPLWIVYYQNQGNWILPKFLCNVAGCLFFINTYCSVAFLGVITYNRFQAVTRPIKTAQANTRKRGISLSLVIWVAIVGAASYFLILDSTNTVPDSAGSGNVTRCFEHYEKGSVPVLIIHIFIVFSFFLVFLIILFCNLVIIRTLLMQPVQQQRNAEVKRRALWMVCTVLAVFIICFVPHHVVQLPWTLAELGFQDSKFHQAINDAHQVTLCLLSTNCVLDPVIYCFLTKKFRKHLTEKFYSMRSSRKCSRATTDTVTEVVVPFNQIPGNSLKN

[9] = target: T5, fMet-Leu-Phe receptor (Homo sapiens, UniProt P21462); experiment: Antagonist activity at fMLF receptor in human PMNs assessed as inhibition of fMLF-induced intracellular Ca2+ release by fluorescence based calcium flux assay; type: functional, cell-based
T5 sequence (P21462 whole entry): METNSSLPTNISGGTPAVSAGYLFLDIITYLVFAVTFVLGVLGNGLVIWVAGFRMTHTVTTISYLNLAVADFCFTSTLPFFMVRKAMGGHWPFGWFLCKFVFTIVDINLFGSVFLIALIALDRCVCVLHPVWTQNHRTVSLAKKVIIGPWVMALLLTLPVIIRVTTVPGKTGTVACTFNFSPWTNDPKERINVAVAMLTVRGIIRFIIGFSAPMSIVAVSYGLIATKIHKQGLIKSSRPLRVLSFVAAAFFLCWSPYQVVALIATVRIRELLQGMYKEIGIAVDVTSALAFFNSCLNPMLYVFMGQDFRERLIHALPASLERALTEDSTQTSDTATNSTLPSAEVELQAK

[10] = target: T6, C-X-C chemokine receptor type 1 (Homo sapiens, UniProt P25024); experiment: Antagonist activity at human CXCR1 expressed in HEK293 cells assessed as inhibition of CXCL8-induced intracellular Ca2+ release by fluorescence based calcium flux assay; type: functional, cell-based
T6 sequence (P25024 whole entry): T3 sequence (P25024 whole entry)
Summary of the method: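 HEK293 cells were stably transfected with human CXCR1, with a pooled polyclonal line selected in 800 μg/mL G418. […] Fluorescence was read at ex 485/em 525, and max–min was taken as % of control.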

[11] = target: T1, C-X-C chemokine receptor type 2; experiment: Antagonist activity at human CXCR2 expressed in HEK293 cells assessed as inhibition of CXCL8-induced intracellular Ca2+ release by fluorescence based calcium flux assay; type: functional, cell-based
[12] = target: Interleukin-8 receptors, CXCR1/CXCR2 (Homo sapiens) (UniProt P25025+P25024); experiment: Antagonist activity at CXCR1/CXCR2 in human PMNs assessed as inhibition of CXCL8-induced intracellular Ca2+ release at 1 uM by fluorescence based calcium flux assay; type: functional, cell-based
Summary of the method: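 Dye-loaded hPMNs were preincubated with compound or 1% DMSO at 37 °C for 30 min, then resuspended in HBSS+ with compound re-added. […] Fluorescence (ex 485/em 525) was read every 5 s for 240–500 s at room temperature, and the max–min response was expressed as % of the DMSO control.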

[13] = tested on: Mus musculus; experiment: Antiinflammatory activity in CD1 Swiss mouse air pouch model of inflammation assessed as reduction in total cell count in inflammatory infiltrate at 0.2 mg/kg, iv dosed 3 hrs before carrageenan challenge and measured 4 hrs post carrageenan challenge by trypan blue staining based hemocytometry; type: functional, organism-based; design: dose 0.2 mg/kg
Summary of the method: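 Male CD1 Swiss mice aged 10–15 weeks received a 2 mL subcutaneous dorsal air injection, reinflated with 1.5 mL the next day. Compound in 20:20:80 PEG400:DMF:saline, or vehicle, was given iv by tail vein (n=5 per group). After 3 h, 1 mL of 2% carrageenan in PBS, or PBS, was injected into the pouch. After 4 h, pouch fluid plus a 2 mL PBS wash was collected, and trypan blue-stained cells were counted by hemocytometer. Statistics used Student's t-test.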

Row | SMILES | IC50 [1] [µM] | also measured
1 | O=C(Nc1ccc(F)cc1)c1ccc(SCC2CCCCO2)nc1 (stereo unspecified) | > 5 | 
2 | COC(=O)c1ccc(CSc2ccc(C(=O)Nc3ccc(F)cc3)cn2)cc1 | > 10 | 
3 | Cc1nc(-c2ccc(C(F)(F)F)cc2)sc1CSc1ccc(C(=O)Nc2ccc(F)cc2)cn1 | > 10 | 
4 | O=C(Nc1ccc(F)cc1)c1ccc(SCc2ccccc2O)nc1 | 0.277 | 
5 | CCOP(=O)(CSc1ccc(C(=O)Nc2ccc(F)cc2)cn1)OCC | > 10 | 
6 | O=C(Nc1ccc(F)cc1)c1ccc(Sc2ccccc2)nc1 | > 10 | 
7 | COC(=O)c1cccc(CSc2ccc(C(=O)Nc3ccc(F)cc3)cn2)c1 | > 5 | 
8 | O=C(Nc1ccc(F)cc1)c1ccc(SCc2cccc(OC(F)(F)F)c2)nc1 | > 10 | 
9 | O=C(O)c1ccc(NC(=O)c2ccc(SCc3ccccc3B(O)O)nc2)cc1 | > 10 | 
10 | Cc1nc(-c2cccc(CSc3ccc(C(=O)Nc4ccc(F)cc4)cn3)c2)cs1 | > 5 | 
11 | Cc1nc(-c2ccc(CSc3ccc(C(=O)Nc4ccc(F)cc4)cn3)cc2)cs1 | > 10 | 
12 | O=C(Nc1ccc(F)cc1)c1ccc(SCc2ccc(C(F)(F)F)o2)nc1 | > 5 | 
13 | O=C(Nc1ccc(F)cc1)c1ccc(SCc2ccc(OC(F)(F)F)cc2)nc1 | > 10 | 
14 | O=C(Nc1ccc(F)cc1)c1ccc(SCc2ccc([N+](=O)[O-])cc2)nc1 | > 5 | 
15 | Cc1n[nH]c(C)c1CCSc1ccc(C(=O)Nc2ccc(F)cc2)cn1 | > 5 | 
16 | O=C(Nc1ccc(F)cc1)c1ccc(SCC2CCOCC2)nc1 | > 5 | 
17 | O=C(Nc1ccc(F)cc1)c1ccc(SC[N+](=O)[O-])nc1 | > 10 | 
18 | O=C(O)CSc1ccc(C(=O)Nc2ccc(F)cc2)cn1 | > 5 | 
19 | O=C(Nc1ccc(F)cc1)c1ccc(SCc2ccc(-n3cccc3)cc2)nc1 | > 10 | 
20 | Cc1onc(-c2ccccc2)c1CSc1ccc(C(=O)Nc2ccc(F)cc2)cn1 | > 5 | 

Row | SMILES | IC50 [1] [µM] | also measured
21 | O=C(Nc1ccc(F)cc1)c1ccc(SCS(=O)(=O)c2ccccc2)nc1 | > 5 | 
22 | O=C(Nc1ccc(F)cc1)c1ccc(SCc2ccc(-n3cncn3)cc2)nc1 | > 10 | 
23 | O=C(Nc1ccc(F)cc1)c1ccc(SCc2ccc([N+](=O)[O-])o2)nc1 | > 5 | 
24 | O=C(Nc1ccc(F)cc1)c1ccc(SCc2ccccc2B(O)O)nc1 |  | IC50 [2]: 0.06 µM; inhibition [3]: inactive; Activity [4]: inactive; inhibition [5]: Active; IC50 [6]: 0.036 µM; IC50 [7]: > 5 µM; IC50 [8]: > 5 µM; IC50 [9]: > 5 µM; IC50 [10]: 0.88 µM; IC50 [11]: 0.21 µM; inhibition [12]: Active; inhibition [13]: Active
25 | O=C(O)c1ccc(CSc2ccc(C(=O)Nc3ccc(F)cc3)cn2)cc1 | > 10 | 
26 | Cc1cccc(CSc2ccc(C(=O)Nc3ccc(F)cc3)cn2)c1F | > 10 | 
27 | Cc1nc(-c2cccc(CSc3ccc(C(=O)Nc4ccc(F)cc4)cn3)c2)no1 | > 10 | 
28 | Cc1nc(-c2ccccc2)sc1CSc1ccc(C(=O)Nc2ccc(F)cc2)cn1 | > 5 | 
29 | O=C(Nc1ccc(F)cc1)c1ccc(SCc2ccc(-n3cccn3)cc2)nc1 | > 10 | 
30 | O=C(Nc1ccc(-c2nn[nH]n2)cc1)c1ccc(SCc2ccccc2B(O)O)nc1 | > 10 | 
31 | O=C(c1ccc(SCc2ccccc2B(O)O)nc1)N(CC1CCCCN1)c1ccc(F)cc1 (stereo unspecified) | > 5 | 
32 | O=C(Nc1ccc(F)cc1)c1ccc(SCc2cccc(-n3cccc3)c2)nc1 | > 10 | 
33 | Cc1nn(-c2ccccc2)nc1CSc1ccc(C(=O)Nc2ccc(F)cc2)cn1 | > 5 | 
34 | O=C(Nc1ccc(F)cc1)c1ccc(SCc2ccncc2)nc1 | > 5 | 
35 | Cc1nc(-c2ccc(CSc3ccc(C(=O)Nc4ccc(F)cc4)cn3)cc2)no1 | > 5 | 
36 | O=C(Nc1ccc(F)cc1)c1ccc(SC2CCOC2=O)nc1 (stereo unspecified) | > 5 | 
37 | O=C(Nc1ccc(F)cc1)c1ccc(SCc2ccccc2-c2cccs2)nc1 | > 5 | 
38 | Cc1cc(CSc2ccc(C(=O)Nc3ccc(F)cc3)cn2)no1 | > 5 | 
39 | O=C(Nc1ccc(F)cc1)c1ccc(SCC2CCN(C(=O)OCc3ccccc3)CC2)nc1 | > 10 | 
40 | Cc1noc(-c2ccccc2)c1CSc1ccc(C(=O)Nc2ccc(F)cc2)cn1 | > 10 | 
